In ChEMBL document CHEMBL1155317, “Design and optimisation of potent gp120-CD4 inhibitors” (Bioorg Med Chem Lett, 2009):

Legend:
[1] = Inhibition of HIV1 NL4-3 gp160 assessed as inhibition of interaction between gp120 and host CD4 receptor by cell-cell fusion assay; set-up: species or system Human immunodeficiency virus 1
[2] = tested on: Human immunodeficiency virus 1; test: Antiviral activity against Human immunodeficiency virus 1 NL4-3 infected HeLaP4 cells after 5 days by beta-galactosidase reporter assay; format: functional, organism-based; details: Human immunodeficiency virus 1, NL4-3, HeLaP4, 120 h
Procedure, shortened: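 HeLa-P4 cells were premixed with NL4-3 virus and added at 10^5 cells/mL to wells containing diluted compound. Plates were incubated for 5 days at 37 °C in humidified 5% CO₂. Infection was quantified with a β-galactosidase reporter assay.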

[3] = Clearance in rat at 1 mg/kg, iv and 1 mg/kg, po; format: ADME, organism-based; details: in vivo
Rattus norvegicus [4] = test: Unbound clearance in rat at 1 mg/kg, iv and 1 mg/kg, po; format: ADME, organism-based; details: in vivo
Rattus norvegicus [5] = test: Unbound volume of distribution in rat at 1 mg/kg, iv and 1 mg/kg, po; format: ADME, organism-based; details: in vivo
[6] = Bioavailability in rat at 1 mg/kg; format: ADME, organism-based; details: in vivo
[7] = Fraction of compound absorbed in rat at 1 mg/kg, iv and 1 mg/kg, po; format: ADME, organism-based; details: in vivo, read-out: Fabs
[8] = Half life in rat at 1 mg/kg, iv and 1 mg/kg, po; format: ADME, organism-based; details: in vivo

IC50 [1] [µM] | IC50 [2] [µM] | SMILES | further results
0.031 | 0.02 | CNC(=O)c1nccc2c(O[C@@H](C)C(=O)N3CCN(C(=O)c4ccccc4)C[C@H]3C)ccc(F)c12 | 
0.005 | 0.013 | CNc1ccc2c(O[C@@H](C)C(=O)N3CCN(C(=O)c4ccccc4)C[C@H]3C)cccc2n1 | clearance [3]: 1.62 L/h/kg; CL free (Rattus norvegicus [4]): 7.74 L/h/kg; Vdu (Rattus norvegicus [5]): 10.5 L/kg; bioavailability [6]: 42%; Fa [7]: 60%; half-life [8]: 54 min
1.26 |  | CNC(=O)c1ccc(O[C@@H](C)C(=O)N2CCN(C(=O)c3ccccc3)C[C@H]2C)c2cccnc12 | 
0.029 | > 1 | CNC(=O)c1cc(OC)c(O[C@@H](C)C(=O)N2CCN(c3nccc4[nH]ccc34)C[C@H]2C)cn1 | 
2.04 |  | Cc1nc2c(OC(C)C(=O)N3CCN(C(=O)c4ccccc4)C[C@H]3C)cccc2o1 (stereo partly specified) | 
0.015 | 0.079 | Cc1nn(C)c2cccc(OC(C)C(=O)N3CCN(C(=O)c4ccccc4)C[C@H]3C)c12 (stereo partly specified) | 
0.296 |  | CNC(=O)c1cc(OC)c(O[C@@H](C)C(=O)N2CCN(c3ncnc4[nH]cnc34)C[C@H]2C)cn1 | 
0.078 | > 4 | CNC(=O)c1ccc2c(O[C@@H](C)C(=O)N3CCN(C(=O)c4ccccc4)C[C@H]3C)cccc2n1 | 
0.099 | 0.271 | CC(Oc1cccc2ncccc12)C(=O)N1CCN(C(=O)c2ccccc2)C[C@H]1C (stereo partly specified) | 
21.2 |  | CNC(=O)c1ccc(O[C@@H](C)C(=O)N2CCN(C(=O)c3ccccc3)C[C@H]2C)c2ccncc12 | 
0.433 | 0.449 | CC(Oc1cccc2cccnc12)C(=O)N1CCN(C(=O)c2ccccc2)C[C@H]1C (stereo partly specified) | 
0.123 | 1.07 | CC(Oc1cccc2ccccc12)C(=O)N1CCN(C(=O)c2ccccc2)C[C@H]1C (stereo partly specified) | 
7.43 |  | CC(Oc1ccnc2ccccc12)C(=O)N1CCN(C(=O)c2ccccc2)C[C@H]1C (stereo partly specified) | 
0.493 |  | CC(Oc1cccc2nccnc12)C(=O)N1CCN(C(=O)c2ccccc2)C[C@H]1C (stereo partly specified) | 
0.016 | 0.036 | Cc1n[nH]c2cccc(OC(C)C(=O)N3CCN(C(=O)c4ccccc4)C[C@H]3C)c12 (stereo partly specified) | 
0.061 |  | CNc1nccc2c(O[C@@H](C)C(=O)N3CCN(C(=O)c4ccccc4)C[C@H]3C)cccc12 | 
